pIC50: −log10 of the molar value.
Key:
[1] = Botryllamide G plasma pharmacokinetics in wild-type mice; assay type: in vivo; conditions: male, FVB, mouse, iv, 13.4 mg/kg
Outline: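 Destructive sampling (n = 3 per timepoint) ran 0.25–24 h into heparinized plasma. Phospholipid-removal/methanol precipitation, then isocratic C18 LC-MS/MS (20–50,000 ng/mL). AUClast used Bailer's method. t1/2 = ln2/terminal kEL, from concentrations above LLOQ.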

[2] = Aqueous solubility in intravenous formulation; assay type: physicochemical; conditions: limited the dose to 13.4 mg/kg
ABCB1 = conditions: read-out: IC50 ABCB1 inhibition; in vitro; cited from earlier work
[3] = Lapatinib brain and plasma exposure in wild-type FVB mice; assay type: in vivo, mouse
[4] = Lapatinib brain and plasma exposure in Mdr1a/Mdr1b; assay type: in vivo, mouse; conditions: for lapatinib brain AUC through 8 h: Mdr1a/Mdr1b (-/-) mice; for AUC: male, FVB, mouse, brain, oral
[5] = Abcg2 knockout animals (so in the source); cited from earlier work

SMILES | AUC [1] | Cmax [1] | half-life [1] | aqueous solubility [2] | pIC50 (ABCB1) | Kp ([3]; male, FVB, mouse, brain and plasma, oral, 90 mg/kg) | AUC ([3]; male, FVB, mouse, plasma, oral, 90 mg/kg) | lapatinib brain exposure through 1 h (AUC0-1 h) ([3]; wild-type mice, doublet (lapatinib + botryllamide G)) | lapatinib brain exposure AUC through 24 h ([3]; wild-type mice, lapatinib + botryllamide G + tariquidar 4 mg/kg i.v. (triplet)) | lapatinib plasma AUC ([3]; wild-type mice, lapatinib + botryllamide G, 24 h) | lapatinib brain AUC through 24 h ([3]; wild-type mice, lapatinib alone (abstract)) | lapatinib brain exposure through 1 h (AUC0-1 h) ([3]; wild-type mice, singlet (lapatinib alone)) | lapatinib brain exposure through 1 h (AUC0-1 h) ([3]; wild-type mice, singlet (lapatinib alone), listed as Lapatinib) | lapatinib brain exposure through 1 h (AUC0-1 h) ([3]; wild-type mice, triplet (lapatinib + botryllamide G + tariquidar)) | lapatinib brain exposure through 1 h (AUC0-1 h) ([3]; wild-type mice, triplet (lapatinib + botryllamide G + tariquidar), listed as Lapatinib) | lapatinib brain AUC through 8 h ([4]; lapatinib + botryllamide G) | lapatinib brain AUC through 8 h ([4]; lapatinib alone) | AUC [4] | AUC ([4]; 90 mg/kg) | increase in lapatinib brain concentrations [5]
CO/C(=C\c1ccc(O)cc1)C(=O)N/C=C/c1cc(Br)c(O)c(Br)c1 [botryllamide G] | 2090 ng·h/mL | 4110 ng/mL | 4.6 h | poor | < 4.30 | – | – | – | – | – | – | – | – | – | – | – | – | – | – | –
CS(=O)(=O)CCNCc1ccc(-c2ccc3ncnc(Nc4ccc(OCc5cccc(F)c5)c(Cl)c4)c3c2)o1 [lapatinib, N-{3-chloro-4-[(3-fluorobenzyl)oxy]phenyl}-6-[5-({[2-(methylsulfonyl)ethyl]amino}methyl)-2-furyl]-4-quinazolinamine] | – | – | – | – | – | 0.067 | 66400 ng·h/mL | 48.3 ± 14.9 pg·h/mg | 2878 pg·h/mg | 71,576 h*pg/mg | 4461 ng·h/mL | 120 ± 39.9 pg·h/mg | 120 pg·h/mg | 298 ± 44.6 pg·h/mg | 298 pg·h/mg | 4007 pg·h/mg | 2058 pg·h/mg | 4010 ng·h/mL | 2060 ng·h/mL | approximately 40 fold

Reference: publication PMC7012088 (Cancer Biology & Therapy, 2019)
